According to PMC411066 (BMC Medicine, 2004):
Several values for one entry are separate records, joined by “and”; a condition that tells them apart may be missing. Identical values can stand only once.

How the values were obtained:
P-gp = conditions: cited from earlier work
Serum digoxin = format: in vivo, human
Procedure, shortened: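 Trough serum samples at steady state from 618 digoxin-monitoring patients, assayed by fluorescence polarization immunoassay. Orally given comedications were classed as P-gp inhibitors by PubMed search: Class I, documented in vivo effect on digoxin kinetics; Class II, in vitro inhibition only. Means ± SE from a General Linear Model adjusted for age, sex, digoxin dose and total prescribed drugs, covariates at their means.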

Row | SMILES | In vitro P-gp inhibition (P-gp) | Adjusted S-digoxin mean ± SE (Serum digoxin; patients taking one Class I P-gp inhibitor, N = 96) | Adjusted S-digoxin mean ± SE (Serum digoxin; patients taking one P-gp inhibitor, N = 204, multivariate) | S-digoxin with Class II P-gp inhibitors compared with no P-gp inhibitors (Serum digoxin; patients taking one or two Class II P-gp inhibitors, differences not significant in the multivariate model) | Adjusted S-digoxin mean ± SE (Serum digoxin; patients taking three P-gp inhibitors, N = 8, multivariate) | Adjusted S-digoxin mean ± SE (Serum digoxin; patients taking two Class I P-gp inhibitors, N = 17) | Adjusted S-digoxin mean ± SE (Serum digoxin; patients taking two P-gp inhibitors, N = 78, multivariate) | S-digoxin mean ± SE (Serum digoxin; patients with concomitant P-gp inhibitors, all patients on spironolactone excluded) | Adjusted S-digoxin mean ± SE (Serum digoxin; patients with ≥ 1 P-gp inhibitor, N = 290, adjusted for age, sex, digoxin dose and total number of prescribed drugs)
1 | CC[C@H](C)C(=O)O[C@H]1C[C@H](O)C=C2C=C[C@H](C)[C@H](CC[C@@H](O)C[C@@H](O)CC(=O)O)[C@H]21 [pravastatin] | not an in vitro P-gp inhibitor |  |  |  |  |  |  |  | 
2 | C[C@H]1O[C@@H](O[C@H]2[C@@H](O)C[C@H](O[C@H]3[C@@H](O)C[C@H](O[C@H]4CC[C@@]5(C)[C@H](CC[C@@H]6[C@@H]5C[C@@H](O)[C@]5(C)[C@@H](C7=CC(=O)OC7)CC[C@]65O)C4)O[C@@H]3C)O[C@@H]2C)C[C@H](O)[C@@H]1O [digoxin] |  | 1.65 ± 0.07 nmol/L | 1.51 ± 0.05 nmol/L | tended to have elevated S-digoxin levels | 2.00 ± 0.25 nmol/L | 1.83 ± 0.07 nmol/L and 1.83 ± 0.17 nmol/L | 1.59 ± 0.08 nmol/L | 1.46 ± 0.05 nmol/L | 1.55 ± 0.04 nmol/L
